Assay results published in ChEMBL document CHEMBL1135118, “Aromatic farnesyl diphosphate analogues: vinyl triflate-mediated synthesis and preliminary enzymatic evaluation” (Bioorg Med Chem Lett, 2002).
One block for each compound: values may come before it.

Assays:
Type in all cases: protein-complex assay
[1] = molecular target: T1, Protein farnesyltransferase (Homo sapiens, UniProt P49354+P49356); experiment: Inhibitory activity against mammalian protein-Farnesyltransferase
How it was run: (§1)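 Inhibition read in the continuous fluorescence assay with recombinant mammalian FTase and dansyl-GCVLS peptide at 30 °C for 300 s (ex 350/em 486 nm). Tris–HCl pH 7.0 buffer held DTT, MgCl₂, ZnCl₂ and 0.4% dodecyl maltoside. E,E-FPP was fixed while analogue amounts varied; farnesylation rate was measured for each.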

[2] = molecular target: T1, Protein farnesyltransferase; experiment: Inhibitory activity against mammalian protein-Farnesyltransferase at 10 uM
[3] = molecular target: T1, Protein farnesyltransferase; experiment: Inhibitory activity against mammalian protein-farnesyltransferase; how it was run: as §1
[4] = system: C/C(=C\COP(=O)(O)OP(=O)(O)O)CCc1ccc(-c2ccccc2)cc1; experiment: Binding affinity for Farnesyltransferase
How it was run: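 Continuous fluorimetric farnesylation assay with purified recombinant mammalian FTase and dansyl-GCVLS peptide as cosubstrate. FPP analogue or E,E-FPP supplied as a varied substrate in 52 mM Tris–HCl pH 7.0 with 5.8 mM DTT, MgCl₂, ZnCl₂ and 0.4% n-dodecyl-β-D-maltoside. Reaction started with enzyme; fluorescence (ex 350/em 486 nm) recorded for 300 s at 30 °C. Initial fluorescence rates were converted to velocities for Km.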

IC50 [1]: 5.4 µM
Compound: C/C(=C\COP(=O)(O)OP(=O)(O)O)CCc1ccc2ccccc2c1

IC50 [2]: > 10 µM
Compound: C/C(=C\COP(=O)(O)OP(=O)(O)O)CCc1ccccc1-c1ccccc1

IC50 [3]: 2300 nM
Compound: C/C(=C\COP(=O)(O)OP(=O)(O)O)COCc1ccc(C(=O)c2ccccc2)cc1

Compound: Protein farnesyltransferase (Homo sapiens) (from UniProt P49354+P49356)
Km [4]: 0.8 µM
